Compound activity deposited in PubChem BioAssay by several laboratories.
Only some compounds are listed: those with a hit (about 1.5% of all), similar ones and a draw of the others.
Runt-SMMHC FRET – Runt domain-CBFb-SMMHC interaction inhibition. 220,000 tested, 0.74% active. AID 1434. Cerulean-Runt/Venus-CBFb-SMMHC FRET ratio 530/480, 1 h. Q01196+Q13951. inhibition, % at 20 µM;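 active = mean inhibition across duplicate retests at 20 µM reaching about 50%, limit read from the data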;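 also: 0% = DMSO wells and 100% = wells with excess untagged CBFb-SMMHC; inhibitors lower the FRET ratio by blocking Runt binding to CBFb-SMMHC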
Runt-CBFb FRET – blocks binding of human RUNX1 Runt domain to CBFb; inhibition, % at 20 µM; AID 1496; Cerulean-Runt/Venus-CBFb FRET ratio 530/480, 1 h; 220,000 tested, 0.46% active; Q01196+Q13951;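 active = inhibition over about 50% at 20 µM in the single-dose screen, limit read from the data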;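 also: 0% = DMSO wells and 100% = excess unlabeled CBFb competitor control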
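Reagent – Venus-CBFb binding partner, 100 nM · Assay system – Cerulean-tagged RUNX1 Runt domain (FRET donor) fusion protein · Input – 100 nM per protein · Incubation – two 1 h room-temperature incubations shielded from light · Measured by – FRET fluorescence · Medium – Tris buffer pH 7.5 with salts and BSA · Benchmarks – unlabeled CBFb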
Hck-Nef inh – human Hck-Nef kinase inhibition | P08631 | Recombinant Hck-YEEI plus Nef, Z-Lyte FRET kinase assay | inhibition, % at 20 µM | 220,000 tested, 0.68% active | AID 463187;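 active = Hck-Nef kinase inhibition above about 50%, limit read from the data; inactive = inhibition below that limit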;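 also: 0% = DMSO with Hck plus Nef and 100% = Hck alone without Nef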
Target sequence (P08631 whole entry, looked up): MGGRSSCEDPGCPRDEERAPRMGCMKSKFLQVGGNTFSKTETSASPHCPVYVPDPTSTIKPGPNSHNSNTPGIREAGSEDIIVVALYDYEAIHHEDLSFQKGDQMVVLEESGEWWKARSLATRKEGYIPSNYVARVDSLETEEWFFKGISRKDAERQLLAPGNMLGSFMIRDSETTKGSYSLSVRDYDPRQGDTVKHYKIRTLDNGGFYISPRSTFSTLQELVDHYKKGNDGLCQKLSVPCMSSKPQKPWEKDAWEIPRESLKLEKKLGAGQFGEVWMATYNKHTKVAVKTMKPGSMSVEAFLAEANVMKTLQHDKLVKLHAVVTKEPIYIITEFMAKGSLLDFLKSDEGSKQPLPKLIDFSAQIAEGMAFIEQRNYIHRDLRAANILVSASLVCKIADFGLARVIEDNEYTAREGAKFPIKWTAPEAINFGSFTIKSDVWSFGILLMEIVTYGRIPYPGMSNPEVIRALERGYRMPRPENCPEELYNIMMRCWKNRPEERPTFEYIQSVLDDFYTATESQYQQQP
CaV13 ICDI inh – Disruptors of the CACNA1D IQ motif to Ca2+-dependent inactivation inhibitor domain association, primary screening, Förster resonance energy transfer in intact living …; inhibition, % at 12.3 µM; HEK cells, CFP/YFP FRET ICDI-IQ, plate reader, 10 min; percent FRET-ratio fall versus neutral wells; 340,000 tested, 0.098% active; AID 743397;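 active = mean replicate inhibition of at least 30% and at least 1% of replicates passing that level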;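 also: 0% = median of the neutral control wells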
RanGTP-Impb inh – disruptors of Ran-importin-beta complex formation – biochemical, FRET, CFP-Ran, YFP-importin-beta, homogeneous, primary screen. cell-free CFP-Ran/YFP-importin-beta FRET ratio. inhibition, % (concentration not given with the values). 300,000 tested, 1.1% active;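 active = more than half of the replicate wells show a fall in the fluorescence ratio signal beyond about 16%, limit read from the data, passing the limit was not always enough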;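 also: 0% = DMSO wells and 100% = Ran loaded with GDP instead of GTP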
* hit, by the source's call; u = inconclusive; x = no result shown; + = active, no number; ! = not active in a repeat.

SMILES	Runt-SMMHC FRET	Runt-CBFb FRET	Hck-Nef inh	CaV13 ICDI inh	RanGTP-Impb inh
OC(c1cccc(Cl)c1)c1nc(/C=C/c2ccccc2)cs1 (stereo unspecified)	x	x	x	-5.1	x
O=c1[nH]ncc(N/N=C\c2ccncc2)c1Cl	-0.6	-0.9	42.8	3.8	0.5
CCOc1ccc(/C=C2\CCCc3c2nc2ccccc2c3C(=O)O)cc1OC	x	x	x	x	29.0*
C/C(=N\Nc1nc(-c2cc(C)ccc2C)cs1)c1cc2ccccc2oc1=O	-7.0	-1.7	2.2	-5.4	2.9
Cc1c(O)ccc2c(CC(=O)N[C@@H](Cc3ccc(O)cc3)C(=O)O)cc(=O)oc12	x	x	x	-19.7	52.1*
CN1CCc2c(sc(N)c2C(=O)c2ccc(Cl)cc2)C1	x	x	x	-5.4	11.2
COC(=O)c1c(NC(=O)C2CCCCC2)sc2c1CCN(C(C)C)C2	x	x	x	-6.8	56.7*
Cc1ccc(C23CC4CC(CC(C(=O)N5CCN(C)CC5)(C4)C2)C3)cc1	4.0	-1.6	24.5	-0.1	1.6
Cc1cccn2c(=O)c3cc(C(=O)NCc4ccc(F)cc4)c(=N)n(CCCN4CCOCC4)c3nc12	x	x	x	116.5*	x
Cc1c(CCC(=O)O)c(=O)oc2cc(O)ccc12	74.7*	32.6	8.7	-8.5	2.7
CCC1C/C(=C/c2ccco2)C(=O)/C(=C/c2ccco2)C1 (stereo unspecified)	-21.5	9.7	61.5*	x	x
c1ccc(C2=NN(c3ccccc3)C(c3ccco3)C2)cc1 (stereo unspecified)	2.8	6.4	23.2	-4.9	-6.7
COC(=O)C1=CN(c2ccc(Oc3ccccc3)cc2)C(N)=C(C#N)C1c1cccc(OC)c1OC (stereo unspecified)	x	x	x	-17.5	x
CN1CCc2c(sc3c2C(=O)NC(/C=C\c2ccccc2)N3)C1 (stereo unspecified)	70.0*	118.5*	20.7	-5.9	120.9*
CCC1C/C(=C\c2cc(OC)c(OC)cc2OC)C(=O)/C(=C/c2cc(OC)c(OC)cc2OC)C1 (stereo unspecified)	x	x	x	x	-70.5
CC1(C)CC(=O)C(C=NCC2CCN(C(=S)Nc3ccccc3)CC2)=C(O)C1	2.1	-0.7	6.8	-3.9	0.9
CCCCCn1c(=NC(=O)c2ccco2)c(C(=O)OCC)cc2c(=O)n3ccccc3nc21	42.1	10.8	31.4	25.9	136.9*
CCOC(=O)C1=C(C)OC(N)=C(C#N)C1C1CCCCC1 (stereo unspecified)	0.3	-5.4	-2.4	-5.5	1.1
CN(Cc1ccccc1)C(=O)Cn1c(=O)oc2cc(S(=O)(=O)NCc3ccccc3)ccc21	0.9	0.7	0.2	-6.6	5.4
COc1nsnc1NS(=O)(=O)c1ccc(NC(=S)NC(=O)c2ccncc2)cc1	-1.6	3.8	13.9	-12.2	2.4
CN(C)S(=O)(=O)c1cccc(NC(=S)N/N=C/c2cc(Br)ccc2O)c1	81.2*	3.0	-8.2	-9.5	4.9
CCc1ccc(NC(=O)CC2C(=O)NCCN2C(=O)c2ccccc2OC)cc1 (stereo unspecified)	x	x	x	-5.5	1.7
O=C(NCCCN1CCOCC1)c1ccc(N2CCOCC2)c([N+](=O)[O-])c1	x	x	x	-9.4	-0.6
N#C/C(C(=O)Oc1ccccc1)=C1\C=Cc2ccccc2N1	17.7	33.5	4.9	-3.8	54.5*
N#CC1=C(N)Oc2cc(O)c(Cl)cc2C1c1cccnc1 (stereo unspecified)	x	x	x	-1.2	52.1*
SMILES	Runt-SMMHC FRET	Runt-CBFb FRET	Hck-Nef inh	CaV13 ICDI inh	RanGTP-Impb inh
Cc1ccccc1Oc1nc(-c2ccccn2)nc2ccccc12	-0.4	0.7	12.8	-2.0	-1.4
O=C(N/N=C/c1coc2ccccc2c1=O)c1ccc(Cl)cc1	x	x	x	x	2.4
COc1cc2oc3ccc(C#Cc4ccccn4)cc3c(=O)c2cc1OC	x	x	x	-10.5	-2.1
Cc1ccccc1-c1nsc(SCC(=O)NCc2ccc3c(c2)OCO3)n1	-6.3	0.9	1.7	-3.2	2.5
COc1ccc2c(c1)NC(c1ccc(N(C)C)cc1)c1cccn1-2 (stereo unspecified)	47.3	21.2	18.6	-28.9	41.6*
CCN(CC)C1=CC2=CC(=C(C#N)C#N)CCC2CC1 (stereo unspecified)	82.6*	4.2	-20.4	23.7	x
CCc1ccc(/C=C(/C#N)C(N)=S)s1	1.5	5.2	23.2	-0.4	-2.0
N#Cc1ccc(OCC(=O)OCC(=O)N2CCc3ccccc32)cc1	x	x	x	35.4*	x
N#Cc1c(N)n(CCNC(=O)c2cccs2)c2nc3ccccc3nc12	57.6*	104.8*	39.4	x	64.1*
N#C/C(=C\c1c(N(Cc2ccccc2)Cc2ccccc2)nc2ccccn2c1=O)C(N)=O	7.4	3.4	4.7	-4.9	-0.3
CSc1ccc(C2NC(=O)c3c(sc4c3CCN(C)C4)N2)cc1 (stereo unspecified)	64.1*	110.2*	10.4	-0.4	112.2*
CCn1c(SCC(=O)NCC2CCCO2)nnc1-c1ccc(Cl)cc1 (stereo unspecified)	-2.4	-1.2	-11.4	-5.4	25.7*
O=C(Nc1nc2c(F)cccc2s1)C1CC1	x	x	x	3.4	u
Nc1ccc2c(c1)Cc1cc([N+](=O)[O-])ccc1-2	-56.7	-20.4	-0.9	-25.3	-15.7
CCn1c(=O)cc(SCC(=O)Nc2ccc(Cl)cc2)c2ccccc21	2.2	3.5	0.7	-3.9	63.5*
O=c1oc2c(CN3CCCCC3)c(O)ccc2c2c1CCCC2	49.6	22.8	37.2	-2.5	8.6
CCCCCCSc1cc(-c2nc3cc(C)ccn3c2NCCCC)ccc1OC	x	x	x	78.1*!	4.5
COc1ccc(-c2cc3ccc(OCC(C)=O)cc3oc2=O)cc1	x	x	x	-7.7	2.4
CC(C)(CN1CCCC1)NS(=O)(=O)c1ccccc1	x	x	x	-4.6	7.7
CN1CCN(C(=S)c2ccc(N(C)C)cc2)CC1	41.3	47.8	-28.8	-8.5	6.9
Cc1cc(C)c(OCC(=O)OCC(=O)N2CCN(C(=O)c3ccco3)CC2)c(C)c1	x	x	x	-5.8	3.1
COc1ccc(OCC(=O)Nc2ccc3c(c2)C(=O)NC3=O)cc1	x	x	x	-3.7	u
NC(=S)n1[nH]c(-c2ccc([N+](=O)[O-])cc2)c(N=Nc2ccc(O)cc2)c1=O	-1.1	6.0	1.1	-5.0	u
CCc1nc2ccc(C(=O)N3CCN(c4ccccc4)CC3)cc2nc1CC	x	x	x	-14.3	5.4
Nc1c(N)c2ccccc2oc1=O	-11.8	1.7	2.3	x	20.2*
O=C(O)/C=C/c1coc2ccc(F)cc2c1=O	-4.0	0.0	2.9	-5.1	-2.0
COc1ccccc1CNC(=O)COc1ccccc1C(=O)c1cnn(-c2ccccc2)c1	x	x	x	-3.9	x
Nc1c(C(=O)OCC2CCCO2)c2nc3ccccc3nc2n1C1CCCCC1 (stereo unspecified)	67.3*	23.6	2.3	-6.6	0.3
COC(=O)c1ccc(C2C(C#N)=C(N)Oc3cc(O)ccc32)cc1 (stereo unspecified)	x	x	x	-11.1	-23.3
C/C(=N\Nc1nc(-c2cc(C)ccc2C)cs1)c1cc2c(ccc3ccccc32)oc1=O	x	64.4*	4.5	-2.3	63.7*
